# Assay outcomes deposited in PubChem BioAssay by Johns Hopkins Ion Channel Center.
# hERG rescue: shields human hERG channel from block by proarrhythmic agents; AID 1511; 310,000 tested, 0.51% active; activation (rescue from dofetilide block), less the hit threshold, % at 10 µM; CHO-hERG, FluxOR thallium flux, dofetilide IC70 present; Q12809;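 active = activation above the mean of controls blocked by dofetilide plus 5 SD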;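 note: thallium influx through hERG after potassium depolarization seen as dye fluorescence rise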
# KCNK9 inh: inhibitors of human KCNK9 two-pore domain potassium channel | Q9NPC2 | HEK293 KCNK9, FluxOR thallium flux fluorescence; hits give low values | B-score at 10 µM | 310,000 tested, 1.2% active;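 active = ratio B-score over 3 SD below the library mean, with starting fluorescence within 5 SD of its mean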;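 note: negative B-score means less thallium flux so channel inhibition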
# Target sequence (Q9NPC2 whole entry, looked up, the tested form may be a part): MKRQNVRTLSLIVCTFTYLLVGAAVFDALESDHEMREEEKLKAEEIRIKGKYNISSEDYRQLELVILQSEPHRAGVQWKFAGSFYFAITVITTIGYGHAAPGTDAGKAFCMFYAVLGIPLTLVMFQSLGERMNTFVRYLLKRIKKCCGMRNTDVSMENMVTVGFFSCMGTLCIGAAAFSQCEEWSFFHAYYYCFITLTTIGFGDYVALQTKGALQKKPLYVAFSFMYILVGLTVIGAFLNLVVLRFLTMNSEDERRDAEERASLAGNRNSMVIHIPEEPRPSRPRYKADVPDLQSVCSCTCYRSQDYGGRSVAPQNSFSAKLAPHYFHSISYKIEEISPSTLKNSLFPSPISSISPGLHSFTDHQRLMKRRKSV
# KCNQ1 pot: human KCNQ1 channel potentiation or activation. P51787. CHO-K1 KCNQ1, thallium flux FluxOR fluorescence; hits give high values. B-score at 10 µM. 310,000 tested, 0.35% active;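 active = fluorescence ratio B-score, a plate-corrected score, at least three library SD, with initial intensity B-score within 5 SD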
#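 assay system = KCNQ1-transfected CHO-K1 cells | medium = assay buffer with matched DMSO | probe or stimulus = depolarizing K+/Tl+ stimulus, K2SO4 and Tl2SO4 each 12.5 mM in 5x stock | dosing = single dose | incubation = dye 90 min, compound 20 min, room temperature | detection = kinetic FluxOR fluorescence, 10 s baseline plus 110 s post-stimulus | evaluation = ratio B score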
# KCNQ1 block: blocks the human KCNQ1 potassium channel. P51787. CHO-K1 KCNQ1, FluxOR thallium flux fluorescence; hits give high values. B-score at 10 µM. 310,000 tested, 1.3% active;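 active = compounds whose thallium flux B-score, printed positive for inhibition, exceeds three library SD while starting fluorescence stays within three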;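 note: channel opened by potassium depolarization with thallium stimulus after 20 min compound exposure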
# Kir21 block: inhibitors of mouse Kir2.1 inward-rectifier potassium channel. P35561. HEK293-Kir2.1, FluxOR thallium flux fluorescence; hits give low values. B-score at 10 µM. 310,000 tested, 0.85% active;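 active = fluorescence ratio B-score at or below minus 3 SD of library scores, with starting-brightness B-score within 2 SD, cut at about -4.2 in these data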;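 note: channel flux triggered by added potassium and thallium sulfate stimulus; B-score of peak minus minimum fluorescence over baseline after thallium stimulus; more negative B-score means stronger Kir2.1 block with less thallium influx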
# KCNK3 block: human KCNK3 channel inhibition, primary screen. CHO-KCNK3 thallium flux, FluxOR fluorescence; hits give low values. B-score at 10 µM. 340,000 tested, 0.84% active;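 active = B-score under library mean minus 4 SD, starting fluorescence ratio at most library mean plus 5 SD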;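 note: more negative B-score means stronger inhibition of thallium flux through KCNK3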
# KCNK3 inh conf: human KCNK3 channel inhibition, confirmation assay | AID 651638 | CHO-KCNK3 thallium flux, FluxOR fluorescence; 0% buffer, 100% carvedilol maximal block | 2,400 tested, 99% active | shares compounds with KCNK3 block | ratio percent of control, % at 10 µM;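 active = ratio percent of control, averaged over triplicates, above buffer control mean plus 5 SD, cut at about 64% in these data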;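 note: ratio is the fluorescence rise from min to max over baseline after thallium stimulus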
# KCNK3 noninduced: counter-screen for KCNK3 inhibitors: effect in non-induced cells; AID 651747; thallium flux ratio (lower = more inhibition) at 10 µM; non-induced KCNK3 parental cells, FluxOR thallium flux; hits give low values; 2,400 tested, 40% active; shares compounds with KCNK3 block;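 active = thallium flux ratio, averaged over three wells, more than 5 SD below the buffer control mean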;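 note: host cells are CHO cells without KCNK3 induction; ratio is peak minus trough fluorescence over baseline then normalized to buffer controls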
# The depositor's hits bear a star; i = inactive; . = no result shown. Sampled rows, rich in hits. Any-hit rate of the full collection: about 3.8%.
SMILES,hERG rescue,KCNK9 inh,KCNQ1 pot,KCNQ1 block,Kir21 block,KCNK3 block,KCNK3 inh conf,KCNK3 noninduced
CC(C)(C)NC(=O)c1ccc(Sc2ccccc2)c([N+](=O)[O-])c1,-9,i,i,i,1.4,-9*,119*,i
c1ccc(COn2nnc3ccccc32)c(COn2nnc3ccccc32)c1,-10,i,i,i,-5.7*,-9.7*,102*,i
COc1ccc(OC)c(C(=O)COC(=O)c2cc(C)oc2C)c1,-14,i,i,i,1.5,-10*,119*,i
COc1ccccc1C1CCN(C(=O)C2CCCCC2)CC1,-5,i,i,i,-1.1,i,.,.
O=C(COC(=O)CCN=C1NS(=O)(=O)c2ccccc21)NC1CCCCCCC1,-18,i,i,i,0.49,i,.,.
CC1CCN(CCC(=O)Nc2ccc(F)c(F)c2)CC1,-7,i,i,i,-1.6,i,.,.
O=C(c1ccc(COc2ccc(Cl)cc2)o1)N1CCN(Cc2ccc3c(c2)OCO3)CC1,-17,i,i,i,-1.3,-9.8*,146*,0.11*
CCCN(CCC)CCOc1cc(C)ccc1C(C)C,-6,i,i,i,0.22,i,.,.
c1ccc(-c2nc(-c3ccco3)n3ccccc23)cc1,-12,i,i,i,0,-9.7*,116*,0.15*
Cc1ccc(OCCn2cc(C#N)c3ccccc32)cc1,-6,i,i,i,1.1,-9.5*,101*,0.15*
O=S(Cc1ccc(Br)cc1)Cc1nnc(SCc2ccc(Cl)cc2)n1-c1ccccc1 (stereo not drawn),-7,i,i,i,-0.25,-10*,98*,i
COc1ccc(Cl)cc1C(=O)N(Cc1nc(-c2cccc(C)c2)no1)C(C)C,-11,i,i,i,-1.3,i,.,.
N#Cc1c(N2CCN(C(=O)c3ccco3)CC2)nc(-c2ccccc2)c2c1CCCC2,-29,i,i,i,-0.92,i,.,.
COc1ccc(N2CCN(C(=O)CSc3nc(C)cs3)CC2)cc1,-10,i,i,i,0.76,i,.,.
CCN(CC(=O)Nc1c(C(=O)OC)[nH]c2ccc(Cl)cc12)c1ccc2c(c1)OCO2,-7,-7.2*,i,i,-0.3,-9.2*,105*,0.15*
CC(C)(CNC(=O)Cc1ccc(Cl)cc1Cl)N1CCCCC1,-5,i,i,i,-0.32,i,.,.
CN1CCN(C(CNC(=O)C(=O)Nc2ccc3c(c2)OCCO3)c2ccc(F)cc2)CC1 (stereo not drawn),-15,i,i,i,-0.48,i,.,.
COc1cc2c(cc1OC)C(c1cccs1)N(C(=S)NC(C)C)CC2 (stereo not drawn),-16,i,i,i,-1.4,-11*,94*,i
O=S(=O)(c1cc(F)ccc1F)N1CCN(C2CCCCC2)CC1,-6,i,i,i,-0.42,i,.,.
Cc1noc(C)c1S(=O)(=O)Nc1ccc(C(=O)N2CCc3ccccc3C2)cc1,-6,i,i,i,0.22,-9.1*,60*,i
CC1=C(C(=O)Nc2cccc(C(=O)NCc3ccccc3C)c2)SCCO1,-11,-6.6*,i,i,-0.92,-8.8*,100*,i
CCOc1ccccc1NC(=O)C(OC(=O)c1ccc(NC(=O)CC#N)cc1)c1ccccc1 (stereo not drawn),-26,i,i,8*,1.9,-10*,125*,0.13*
CC(C)COc1ccc(-c2nnc(-c3ccco3)o2)cc1,-4,i,i,i,0.03,i,.,.
Cc1cccc(OCC(=O)Nc2ccc3c(c2)nc(CCN2CCN(c4ccccn4)CC2)n3C)c1,-21,i,i,i,-0.1,i,.,.
CN(CC(=O)Nc1ccc(F)cc1)C(=O)Cn1nnc(-c2ccccc2)n1,-9,i,i,i,0.39,i,.,.
SMILES,hERG rescue,KCNK9 inh,KCNQ1 pot,KCNQ1 block,Kir21 block,KCNK3 block,KCNK3 inh conf,KCNK3 noninduced
O=c1oc2cc(Oc3c([N+](=O)[O-])cc(C(F)(F)F)cc3[N+](=O)[O-])ccc2c2c1CCCC2,-21,i,i,11*,-3.5,-9.7*,136*,0.14*
Cc1ccc(C)c(Nc2cc(C(=O)NCc3cccnc3)c3ccccc3n2)c1,-16,-7.9*,i,i,-0.85,-8.9*,87*,i
COc1ccccc1NC(=O)c1ccccc1Oc1ccccc1,-8,i,i,i,0.03,-8.8*,122*,0.12*
CCOc1ccc(C2C(C#N)=C(N)SC(N)=C2C#N)cc1OC,-9,i,i,i,-0.83,.,.,.
CCCC(=O)c1c[nH]c(C(=O)NCCc2ccccn2)c1,-6,i,i,i,0.84,-11*,70*,i
O=C(CNC(=O)c1cc(Cl)cc([N+](=O)[O-])c1)NC1CC1,.,.,.,.,.,i,.,.
O=C(CCN1C(=O)/C(=C\c2ccccc2F)SC1=S)N1CCCCC1,-6,i,i,i,0,i,.,.
O=C(Nc1ccccc1N1CCCC1)C1CCN(S(=O)(=O)c2ccccc2C(F)(F)F)CC1,-4,i,i,i,1.6,i,.,.
O=[N+]([O-])c1ccc(S(=O)(=O)NNC(=S)NCCc2ccccc2)cc1,-2,i,i,i,0.82,i,.,.
O=C(COc1cc2oc(=O)c3c(c2cc1Cl)CCC3)NCc1ccncc1,-13,i,i,i,-0.39,i,.,.
Cn1c(-c2c(N)n(CCc3ccccc3)c3nc4ccccc4nc23)nc2ccccc21,-19,-7.8*,i,13*,0.07,-8.8*,158*,0.1*
O=C1Nc2ccccc2C12OCC(COc1ccc(Cl)cc1)O2 (stereo not drawn),-17,i,i,i,1.3,-10*,108*,i
CCOC(=O)CSc1nc2ccccc2c(=O)n1CC1CCCC1,-12,i,i,i,-1.1,-11*,116*,0.15*
O=C(COc1ccccc1Cc1ccccc1)Nc1cccnc1,.,.,.,.,.,i,.,.
Cn1nnc(-c2ccc(OCc3ccccc3F)cc2)n1,-3,i,i,i,0.53,i,.,.
Cc1ccc(S(=O)(=O)N(CC(=O)N2CCc3ccccc3C2)c2ccc(Cl)c(Cl)c2)cc1,-7,i,i,i,0.64,i,.,.
COc1ccc(NC(=O)n2ncc3cc(Cl)ccc32)cc1OC,-5,i,i,i,-0.15,i,.,.
Cc1cccc(NC(=O)COc2ccc(-c3nn(C)c(=O)c4ccccc34)cc2)c1,-7,i,i,6*,0.28,-12*,100*,i
COc1cc(N(C)C)ccc1C=c1c2ccccc2n2c1cc(-c1ccccc1)[n+]2C,.,.,.,.,.,i,.,.
